Assays:
[1] = target: MUC5AC (Sus scrofa, UniProt A0A8W4FM62); test: Equilibrium dialysis; type: binding, pig; details: mucin 0.5% w/v; for Mucin binding rank within the NIH Clinical Collection (NCC) set (ΔG): in PBS, 41 NCC molecules, 200 nM
[2] = test system: P. aeruginosa strain PAO1; test: Colistin MIC by modified broth microdilution assay; type: cell-based, Pseudomonas aeruginosa; details: in MHB, 37 °C, 24 hours, visual inspection
Outline: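 PAO1 grown overnight in Mueller-Hinton II broth (MHB) at 37 °C, then diluted into fresh MHB to about 3×10⁴ CFU/mL. Test compound stock in water was serially diluted 2-fold in MHB and mixed 1:10 with the inoculum (final 1 mg/mL to 0.4 μg/mL). Plates incubated 24 h at 37 °C. MIC taken as the lowest concentration with no visible growth.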

[3] = cited from earlier work
[4] = test system: P. aeruginosa strain PAO1; test: Colistin efficacy; type: cell-based, Pseudomonas aeruginosa; details: colistin 8 or 16 μg/mL, 24 h

Sequence of MUC5AC (A0A8W4FM62 1-4915): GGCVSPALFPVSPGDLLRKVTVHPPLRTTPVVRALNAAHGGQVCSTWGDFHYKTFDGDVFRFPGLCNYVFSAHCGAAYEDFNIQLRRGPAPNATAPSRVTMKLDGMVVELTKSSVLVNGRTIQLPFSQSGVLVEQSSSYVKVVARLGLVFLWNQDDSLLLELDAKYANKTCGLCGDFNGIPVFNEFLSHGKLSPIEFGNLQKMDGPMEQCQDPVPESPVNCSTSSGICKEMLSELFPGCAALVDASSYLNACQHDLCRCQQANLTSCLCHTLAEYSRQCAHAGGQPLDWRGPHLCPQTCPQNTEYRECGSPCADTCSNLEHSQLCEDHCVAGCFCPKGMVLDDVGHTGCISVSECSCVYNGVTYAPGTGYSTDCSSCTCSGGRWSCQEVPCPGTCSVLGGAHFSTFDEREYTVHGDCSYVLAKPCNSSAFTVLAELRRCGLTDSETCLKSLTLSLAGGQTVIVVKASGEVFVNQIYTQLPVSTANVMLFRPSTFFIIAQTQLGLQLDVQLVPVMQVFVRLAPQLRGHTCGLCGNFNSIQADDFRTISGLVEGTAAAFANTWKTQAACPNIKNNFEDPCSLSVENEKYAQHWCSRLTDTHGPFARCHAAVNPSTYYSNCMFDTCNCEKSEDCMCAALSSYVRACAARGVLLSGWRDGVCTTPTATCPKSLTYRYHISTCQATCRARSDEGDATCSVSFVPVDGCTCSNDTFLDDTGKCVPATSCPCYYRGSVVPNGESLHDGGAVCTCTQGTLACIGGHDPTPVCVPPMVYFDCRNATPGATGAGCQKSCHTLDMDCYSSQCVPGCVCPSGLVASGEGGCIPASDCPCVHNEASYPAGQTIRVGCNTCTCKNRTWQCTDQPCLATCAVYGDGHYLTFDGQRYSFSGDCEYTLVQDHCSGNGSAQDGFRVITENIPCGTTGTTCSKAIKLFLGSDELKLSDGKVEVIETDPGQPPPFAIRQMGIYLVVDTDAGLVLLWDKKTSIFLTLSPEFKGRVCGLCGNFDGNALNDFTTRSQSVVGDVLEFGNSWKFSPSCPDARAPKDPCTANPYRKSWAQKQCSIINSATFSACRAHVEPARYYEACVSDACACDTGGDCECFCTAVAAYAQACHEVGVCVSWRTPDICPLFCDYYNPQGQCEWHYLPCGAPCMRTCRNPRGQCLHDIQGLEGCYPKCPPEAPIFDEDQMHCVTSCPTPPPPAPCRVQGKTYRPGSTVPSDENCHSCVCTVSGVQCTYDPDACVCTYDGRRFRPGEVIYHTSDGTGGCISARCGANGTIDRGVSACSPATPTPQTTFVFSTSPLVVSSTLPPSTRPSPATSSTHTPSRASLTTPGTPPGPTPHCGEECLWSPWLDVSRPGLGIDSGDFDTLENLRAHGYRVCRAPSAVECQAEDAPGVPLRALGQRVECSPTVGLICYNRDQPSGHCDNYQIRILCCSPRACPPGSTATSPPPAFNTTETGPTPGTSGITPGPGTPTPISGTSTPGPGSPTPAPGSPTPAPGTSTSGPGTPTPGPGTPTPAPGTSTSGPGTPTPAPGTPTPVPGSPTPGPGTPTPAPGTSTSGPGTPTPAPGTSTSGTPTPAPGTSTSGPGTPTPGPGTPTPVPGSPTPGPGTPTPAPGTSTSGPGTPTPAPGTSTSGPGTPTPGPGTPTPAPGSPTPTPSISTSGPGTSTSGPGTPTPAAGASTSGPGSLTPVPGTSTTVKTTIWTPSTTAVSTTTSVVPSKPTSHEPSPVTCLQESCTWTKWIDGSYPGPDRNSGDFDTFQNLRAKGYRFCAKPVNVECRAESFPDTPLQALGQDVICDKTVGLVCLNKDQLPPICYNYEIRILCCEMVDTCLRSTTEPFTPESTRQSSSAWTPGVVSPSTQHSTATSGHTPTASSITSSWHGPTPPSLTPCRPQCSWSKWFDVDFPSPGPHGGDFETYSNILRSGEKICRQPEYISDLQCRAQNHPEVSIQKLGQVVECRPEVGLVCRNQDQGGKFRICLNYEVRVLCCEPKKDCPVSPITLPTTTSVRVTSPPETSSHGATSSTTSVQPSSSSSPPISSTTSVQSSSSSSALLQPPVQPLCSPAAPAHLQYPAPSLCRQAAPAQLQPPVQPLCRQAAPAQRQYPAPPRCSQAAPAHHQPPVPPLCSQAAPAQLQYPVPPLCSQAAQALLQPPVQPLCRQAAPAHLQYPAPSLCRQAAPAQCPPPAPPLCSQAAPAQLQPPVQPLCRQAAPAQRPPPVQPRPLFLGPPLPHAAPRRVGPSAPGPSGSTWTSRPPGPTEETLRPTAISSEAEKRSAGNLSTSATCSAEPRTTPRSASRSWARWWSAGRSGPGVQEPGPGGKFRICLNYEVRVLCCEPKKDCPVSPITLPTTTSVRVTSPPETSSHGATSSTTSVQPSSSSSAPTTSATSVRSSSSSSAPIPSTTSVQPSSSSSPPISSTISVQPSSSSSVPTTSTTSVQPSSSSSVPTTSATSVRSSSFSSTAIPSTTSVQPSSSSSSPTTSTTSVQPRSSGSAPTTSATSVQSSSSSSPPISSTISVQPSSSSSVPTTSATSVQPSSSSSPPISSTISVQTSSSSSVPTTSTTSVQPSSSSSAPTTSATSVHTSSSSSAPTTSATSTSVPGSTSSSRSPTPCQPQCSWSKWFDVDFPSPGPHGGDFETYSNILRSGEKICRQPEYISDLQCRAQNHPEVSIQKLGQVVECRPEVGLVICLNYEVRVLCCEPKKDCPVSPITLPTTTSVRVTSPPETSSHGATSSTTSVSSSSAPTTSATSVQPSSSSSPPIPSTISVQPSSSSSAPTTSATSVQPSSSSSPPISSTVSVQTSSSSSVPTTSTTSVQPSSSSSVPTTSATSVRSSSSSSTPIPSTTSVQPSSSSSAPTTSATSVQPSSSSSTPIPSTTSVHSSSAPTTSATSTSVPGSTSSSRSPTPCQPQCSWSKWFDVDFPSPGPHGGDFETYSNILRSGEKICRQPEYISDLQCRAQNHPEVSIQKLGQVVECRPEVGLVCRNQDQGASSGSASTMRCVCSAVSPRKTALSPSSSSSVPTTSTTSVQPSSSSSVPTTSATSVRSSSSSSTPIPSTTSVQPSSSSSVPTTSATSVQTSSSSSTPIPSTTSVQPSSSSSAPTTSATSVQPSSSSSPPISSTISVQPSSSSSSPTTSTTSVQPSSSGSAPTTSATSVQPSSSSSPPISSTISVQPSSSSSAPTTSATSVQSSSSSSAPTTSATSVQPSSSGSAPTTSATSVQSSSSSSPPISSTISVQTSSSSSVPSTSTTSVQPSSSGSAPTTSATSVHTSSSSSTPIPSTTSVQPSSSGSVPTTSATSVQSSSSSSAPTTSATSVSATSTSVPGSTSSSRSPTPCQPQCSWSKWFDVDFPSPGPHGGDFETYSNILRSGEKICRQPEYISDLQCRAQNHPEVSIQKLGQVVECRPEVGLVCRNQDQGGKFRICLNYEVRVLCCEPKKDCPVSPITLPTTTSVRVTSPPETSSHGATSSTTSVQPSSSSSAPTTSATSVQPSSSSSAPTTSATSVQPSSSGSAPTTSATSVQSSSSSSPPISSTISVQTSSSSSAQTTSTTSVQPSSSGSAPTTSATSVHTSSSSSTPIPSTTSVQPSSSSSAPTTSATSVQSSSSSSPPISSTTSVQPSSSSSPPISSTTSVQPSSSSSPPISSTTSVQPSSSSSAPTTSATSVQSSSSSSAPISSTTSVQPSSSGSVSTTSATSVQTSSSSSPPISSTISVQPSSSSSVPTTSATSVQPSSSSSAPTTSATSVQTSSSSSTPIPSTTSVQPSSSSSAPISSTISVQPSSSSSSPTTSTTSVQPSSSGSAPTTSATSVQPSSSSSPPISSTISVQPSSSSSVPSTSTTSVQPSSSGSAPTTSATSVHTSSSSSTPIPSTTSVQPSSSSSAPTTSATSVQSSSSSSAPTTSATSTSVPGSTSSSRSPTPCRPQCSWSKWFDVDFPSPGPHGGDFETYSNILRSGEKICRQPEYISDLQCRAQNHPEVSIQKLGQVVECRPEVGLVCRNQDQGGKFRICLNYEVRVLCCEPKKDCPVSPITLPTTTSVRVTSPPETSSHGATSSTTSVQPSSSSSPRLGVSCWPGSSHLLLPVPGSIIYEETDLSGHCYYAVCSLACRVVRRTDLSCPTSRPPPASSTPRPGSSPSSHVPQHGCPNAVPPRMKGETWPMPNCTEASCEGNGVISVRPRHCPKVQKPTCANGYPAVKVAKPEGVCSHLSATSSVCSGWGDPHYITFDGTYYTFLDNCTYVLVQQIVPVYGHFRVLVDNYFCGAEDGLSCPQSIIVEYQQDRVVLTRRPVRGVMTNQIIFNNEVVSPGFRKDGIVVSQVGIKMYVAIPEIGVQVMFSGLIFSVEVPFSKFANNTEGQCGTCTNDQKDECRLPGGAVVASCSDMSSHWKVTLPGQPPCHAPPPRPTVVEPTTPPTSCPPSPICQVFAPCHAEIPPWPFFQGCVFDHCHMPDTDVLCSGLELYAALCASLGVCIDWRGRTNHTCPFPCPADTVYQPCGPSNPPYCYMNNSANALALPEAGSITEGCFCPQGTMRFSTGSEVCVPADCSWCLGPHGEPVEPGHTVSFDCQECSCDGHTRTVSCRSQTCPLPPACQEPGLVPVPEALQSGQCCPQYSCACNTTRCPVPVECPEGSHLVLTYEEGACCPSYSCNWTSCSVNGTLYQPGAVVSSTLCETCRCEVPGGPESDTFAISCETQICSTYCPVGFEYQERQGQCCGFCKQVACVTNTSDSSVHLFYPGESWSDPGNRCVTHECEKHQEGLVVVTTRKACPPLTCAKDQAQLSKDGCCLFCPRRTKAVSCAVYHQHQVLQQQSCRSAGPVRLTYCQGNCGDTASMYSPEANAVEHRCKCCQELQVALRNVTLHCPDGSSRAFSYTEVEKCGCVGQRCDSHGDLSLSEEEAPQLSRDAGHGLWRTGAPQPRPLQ

Molecule | Mucin binding rank within the NIH Clinical Collection (NCC) set (ΔG) [1] | Molecular charge [3] | other results
Nc1nc(Cl)nc2c1ncn2[C@H]1C[C@H](O)[C@@H](CO)O1 [cladribine] | four strongest mucin binders | – | –
CNCCCC12CCC(c3ccccc31)c1ccccc12 [maprotiline] | four strongest mucin binders | – | –
colistin | – | +5 | MIC [2]: 8 µg/mL; Binding to mucin (ΔG; negative ΔG implies binding) ([1]; colistin 10 μM, 4 h, 37 °C): bound to mucin; Effect of methylcellulose on colistin activity (surviving PAO1 cells, CFU) ([4]; MC 0.5% w/v in MHB): negligible effect; Effect of mucin on colistin activity (surviving PAO1 cells, CFU) ([4]; mucin 0.5% w/v in MHB): inhibited the effect of colistin to a substantial degree
COc1cccc2c1C(=O)c1c(O)c3c(c(O)c1C2=O)C[C@@](O)(C(=O)CO)C[C@@H]3O[C@H]1C[C@H](N)[C@H](O)[C@H](C)O1 [doxorubicin] | four strongest mucin binders | – | –
NC[C@H]1O[C@H](O[C@H]2[C@H](O)[C@@H](O[C@H]3O[C@H](CO)[C@@H](O)[C@H](N)[C@H]3O)[C@H](N)C[C@@H]2N)[C@H](N)C[C@@H]1O [tobramycin] | – | +5 | –
O=c1c(-c2ccccc2)c1-c1ccccc1 [diphencyprone] | four strongest mucin binders | – | –
